The list is not random: actives were taken first. Their share in the collection is about 5.3%.
NLRP3 yeast inh: NALP3 inflammasome inhibitors in reconstituted yeast, primary screen, luminescence, uHTS. AID 2825, 2010. inhibition, % at 10 µM. 330,000 tested, 0.39% active. Yeast reconstituted NLRP3/ASC/caspase-1, beta-gal luminescence, 24 h;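 active = inhibition of 50% or more; inactive = inhibition below 50%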;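 note: plate controls were induced DMSO wells for no effect and uninduced yeast grown without galactose for full effect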
T cruzi inh: inhibitors of intracellular T. cruzi growth, primary screen, luminescence, NIH3T3 host cells. T. cruzi beta-gal in NIH3T3, 90 h. AID 1885, 2009. inhibition, % (test concentration not listed). 300,000 tested, 1.4% active;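 active = mean inhibition across valid replicates above about 55%, limit read from the data; inconclusive = mean below that limit but half or more replicates reach it; inactive = mean below it, under half of replicates reach it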;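 note: signal also drops with host cell toxicity which is not excluded here; 0% = plate median of DMSO wells and 100% = zero luminescence signal; higher percent means less beta-gal luminescence so fewer parasites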
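Read-out: Parasite load inhibition, % | Test system: Mouse NIH/3T3 fibroblasts infected with β-gal-expressing T. cruzi Tulahuen C4 | Amount: 5,000 cells/well | Medium: DMEM, 2% fetal bovine serum | Signal: GalScreen β-gal luminescence, detergent lysis, 60 min | Timing: 3 h attach, ≥90 h co-culture | Also added: Tulahuen C4 trypomastigotes, 5000/well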
CSC inhib: cancer stem cell viability inhibitors, primary screen, luminescence | cancer stem cell-like cells viability | 300,000 tested, 1.1% active | inhibition, % at 7.5 µM; in the data active = inhibition above about 75%; inconclusive = no clear call, values can overlap the other calls; tested in HMLE shEcad cells
Calb FLC: C. albicans growth inhibition with fluconazole, primary screen, CaCi-2 strain, Alamar Blue fluorescence. C. albicans CaCi-2 + fluconazole, 48 h. AID 1979, 2009. 300,000 tested, 0.57% active. growth inhibition, % (no concentration beside the values);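 active = growth inhibition above about 58% in most replicates, limit read from the data, passing the limit was not always enough; inconclusive = exactly half the replicates above a set limit; inactive = most replicates below a set limit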;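 note: all wells also contain fluconazole at 8 µg/ml as a sub-toxic cotreatment; 0% = median of DMSO wells and 100% = median of geldanamycin control wells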
Beta cell apopt: inhibitors of cytokine-induced beta cell apoptosis, primary screen, luminescence | 300,000 tested, 0.8% active | protection from apoptosis, % (test concentration not listed) | INS-1E cytokine-induced death, ATP luminescence, 48 h; percent of positive-control rescue, neutral wells zero;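 active = Every replicate reaches about 75%, or at least half do and their mean reaches it too, limit read from the data; inconclusive = At least half of replicates reach the limit but their mean does not; inactive = Under half of replicates reach the limit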;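 note: 0% = cytokine-treated negative control wells and 100% = positive control rescue; higher means more ATP so stronger rescue from cytokine killing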
Mdm2 MdmX PPI: inhibitors of human Mdm2-MdmX association, primary screen, cell-based, luminescence, split luciferase, SaOS-2, uHTS | Protein Mdm4 (Homo sapiens) + E3 ubiquitin-protein ligase Mdm2 (Homo sapiens), … | 330,000 tested, 3% active | SaOS-2 split-luciferase Mdm2/MdmX complementation | inhibition, % at 8 µM;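 active = inhibition of at least 50% at 8 µM in the primary screen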
Target sequence (O15151 whole entry, looked up): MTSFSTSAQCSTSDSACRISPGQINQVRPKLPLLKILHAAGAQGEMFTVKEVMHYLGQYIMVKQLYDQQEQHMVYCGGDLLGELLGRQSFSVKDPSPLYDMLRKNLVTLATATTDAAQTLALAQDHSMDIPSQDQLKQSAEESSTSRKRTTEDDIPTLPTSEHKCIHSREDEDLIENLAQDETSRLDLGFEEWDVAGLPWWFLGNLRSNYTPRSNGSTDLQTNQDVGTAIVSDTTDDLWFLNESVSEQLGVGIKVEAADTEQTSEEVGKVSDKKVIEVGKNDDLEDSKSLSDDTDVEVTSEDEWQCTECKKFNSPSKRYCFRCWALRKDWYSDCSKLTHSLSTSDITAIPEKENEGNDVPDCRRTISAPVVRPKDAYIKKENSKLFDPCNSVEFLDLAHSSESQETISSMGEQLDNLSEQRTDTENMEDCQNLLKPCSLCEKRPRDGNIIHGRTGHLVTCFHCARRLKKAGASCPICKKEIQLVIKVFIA
Target sequence (Q00987 whole entry, looked up): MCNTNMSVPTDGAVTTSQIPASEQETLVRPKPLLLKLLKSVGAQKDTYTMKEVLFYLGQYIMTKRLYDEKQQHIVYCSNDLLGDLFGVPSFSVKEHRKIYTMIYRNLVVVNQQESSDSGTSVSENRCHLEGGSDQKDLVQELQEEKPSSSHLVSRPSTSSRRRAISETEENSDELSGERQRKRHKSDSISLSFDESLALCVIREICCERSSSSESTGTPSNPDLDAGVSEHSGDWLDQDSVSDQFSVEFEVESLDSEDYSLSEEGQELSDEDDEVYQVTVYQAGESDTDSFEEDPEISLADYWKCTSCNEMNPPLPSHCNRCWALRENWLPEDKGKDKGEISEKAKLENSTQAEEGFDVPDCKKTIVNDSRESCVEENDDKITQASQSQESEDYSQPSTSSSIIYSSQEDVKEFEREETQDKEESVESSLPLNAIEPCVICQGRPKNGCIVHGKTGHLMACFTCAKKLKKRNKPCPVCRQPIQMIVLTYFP
The depositor's hits bear a star; ? = inconclusive; nt = no result shown.

SMILES	NLRP3 yeast inh	T cruzi inh	CSC inhib	Calb FLC	Beta cell apopt	Mdm2 MdmX PPI
CCCc1cc(-c2[nH]ncc2-c2ccc3c(c2)OCCCO3)c(O)cc1O	-21	19	95*	11	-21	21
CC1CC1C(=O)N1CCN(S(=O)(=O)c2cc(C(F)(F)F)cc(C(F)(F)F)c2)CC1 (stereo not given)	14	nt	79*	nt	3	18
Cc1ccc(NC2=CC(=O)C(=O)c3ccccc32)c(C)c1	6	nt	nt	nt	101*	43
CCCOc1ccc(-c2nn(-c3ccccc3)cc2/C=C2\SC(N)=NC2=O)cc1C	19	56*	34	-1	2	7
C/C(=C\C(=O)c1ccccc1)Nc1ccc(Br)c(Cl)c1	9	-2	nt	-2	nt	-29
Cc1cc(N2CCOCC2)nc2ccc(NC(=S)NCCC(C)C)cc12	11	15	49	10	15	15
O=C(Nc1ccccc1-c1nc2ccccc2[nH]1)c1ccc(S(=O)(=O)N2CCCCC2)cc1	nt	58*	nt	2	nt	nt
Cc1ccc(CNC(=O)CCC2CCCN(Cc3cccc4c3OCO4)C2)o1 (stereo not given)	6	52	8	-3	-3	5
COc1ccc(S(=O)(=O)N(Cc2nc3ccccc3c(=O)[nH]2)C2CCCC2)cc1	3	-5	-7	15	2	6
C/C(Cn1cnc([N+](=O)[O-])n1)=N/NC(=O)COc1c(Cl)cc(Cl)cc1Cl	12	62*	-20	1	1	-35
CC(=O)NCCn1c(SCc2cc(F)ccc2F)nc2ccccc2c1=O	17	68*	13	15	0	27
CN1CCc2c(sc3c2c(=O)n(-c2ccccc2)c2nnc(SCc4ccccc4)n32)C1	7	71*	nt	7	-7	17
CC(C)C[C@H](N)c1nnc(S(=O)(=O)Cc2ccc(F)cc2)o1	-6	-6	77*	-2	12	46
CCOc1ccc(S(=O)(=O)Nc2cccc(C(=O)N(C)Cc3cccc(OC)c3OC)c2)cc1	3	4	3	4	2	-6
CNC1=C(N(C(C)=O)c2ccc(Br)cc2)C(=O)c2ccccc2C1=O	nt	70*	105*	103*	131*	nt
Cc1cccc(OCCn2c(=S)[nH]c3ccccc32)c1	33	7	13	-45	1	-7
CCOc1cccc2sc(=NC(=O)CCS(=O)(=O)c3ccccc3)n(CC)c12	17	2	45	3	7	50
N#CCCn1cc(/C=N/NC(N)=S)c(-c2ccc(-c3ccccc3)cc2)n1	1	63*	14	-8	16	41
Cc1ccc(S(=O)(=O)Nc2ccc(C(OC(=O)c3ccccc3[N+](=O)[O-])(C(F)(F)F)C(F)(F)F)cc2)cc1	7	19	107*	-6	110*	13
CCOC(=O)c1c(NC(=O)Cn2nc(C(F)F)cc2C(F)F)sc(C)c1C	6	32	1	-4	2	22
Cc1cc(C)c2c(=O)n(CC(=O)Nc3cccc(Cl)c3C)sc2n1	15	58*	-2	1	-7	2
COc1ccccc1N1CCN(S(=O)(=O)/C=C/c2ccccc2)CC1	15	-10	-11	-1	-2	-9
CCOC(=O)c1c(NC(=O)C[n+]2ccc(N(C)C)cc2)sc(C)c1C	6	62*	6	9	45	14
COCCNC(=O)C1=C(N)C(C(=O)Nc2ccc(C)c(S(=O)(=O)N3CCCCC3)c2)SC1=Nc1ccc(C)cc1C (stereo not given)	9	11	9	1	5	6
COc1cccc(/C=N/NC(=O)c2c(C)nc3ccc(Br)cn23)c1	9	3	-3	-4	-7	11
SMILES	NLRP3 yeast inh	T cruzi inh	CSC inhib	Calb FLC	Beta cell apopt	Mdm2 MdmX PPI
COc1cccc(-n2c(CN3CCN(c4cccc(C)c4)C(C)C3)nc3ccc([N+](=O)[O-])cc3c2=O)c1 (stereo not given)	30	59*	18	0	7	-11
Cc1ccc(NC(=O)CSCc2c(C)noc2C)cc1C	-1	-13	-1	2	-2	-3
CCOc1ccc(NC(=O)NNC(=O)c2ccc3ccccc3c2O)cc1	14	-9	-9	85*	-3	18
CC(C)(C)OC(=O)[C@H](Cc1ccccc1)NC(=O)c1[nH]cnc1C(=O)N[C@@H](Cc1ccccc1)C(=O)OCc1ccccc1	-8	0	10	-9	-9	29
Cc1ccccc1OCCn1cnc2cc([N+](=O)[O-])ccc2c1=O	11	60*	10	-14	1	14
O=S(=O)(NCC(c1cccnc1)N1CCN(Cc2ccccc2)CC1)c1ccccc1 (stereo not given)	13	62*	-11	-6	-1	16
Cc1ccc(C(=O)N[C@@H](C)CN2C3=NC[C@H](C(C)C)N3C[C@H]2Cc2ccc(O)cc2)cc1Br	-4	16	-1	0	7	7
COc1ccccc1NC(=O)C(=O)N/N=C/c1ccc([N+](=O)[O-])s1	nt	62*	nt	42	nt	nt
O=C(Nc1ccccc1-c1ccccc1)C1CCCCC1	-55	-14	3	4	-4	-3
CC(=O)/C=C1\N(C)c2ccc(C)cc2C1(C)C	19	66*	-7	1	99*	39
COC(=O)c1ccc(/C=C/c2c(-c3ccsc3)sc3ccccc23)cc1	21	-7	94*	-8	-3	19
CCc1ccc2c(c1)C(c1ccc(N3CCOCC3)cc1)=NNC(c1ccncc1)=N2	4	59*	-18	-7	10	15
COc1ccc(C(=O)C2CCCN(Cc3ccc4nonc4c3)C2)cc1OC (stereo not given)	8	7	10	-3	1	33
CS(=O)(=O)c1ccc(Cl)c(C(=O)NCC2CCCCC2)c1	7	1	-4	nt	0	21
COc1ccc(OC)c(C(=O)CN2C(=O)NC(C)(c3ccccc3)C2=O)c1 (stereo not given)	13	1	11	-6	-8	-10
O=C(O)c1ccc(N2CCCS2(=O)=O)cc1	15	-10	6	-1	-4	24
O=[N+]([O-])c1cc(-c2n[nH]c(-c3ccccc3)n2)cc([N+](=O)[O-])c1	-9	72*	2	27	4	14
Cc1cc(C)c2nc(NNC(=O)c3cc(=O)c4ccccc4o3)sc2c1	23	-12	79*	-19	4	5
S=c1[nH]nc(COc2ccccc2)n1/N=C/c1ccccn1	5	-3	0	1	-2	1
COc1ccc(C(=O)Nc2ccc(N3CCN(C(=O)c4cccs4)CC3)cc2)cc1Br	2	24	16	34	25	27
O=C(C1=C[C@H](c2ccc(Br)cc2)C[C@H](OCCCCO)O1)N1CCN(Cc2ccc3c(c2)OCO3)CC1	11	65*	-18	7	1	-5
